Experimental data published in ChEMBL document CHEMBL5104108, “Concise synthesis and biological activity evaluation of novel pyrazinyl-aryl urea derivatives against several cancer cell lines, which can especially induce T24 apoptotic and necroptotic cell death” (RSC Med Chem, 2022).
Activity calls are given as the source filed them. The calls are words filed in the database; no cut-off is given here.

Tests used:
MGC-803 = test: Antiproliferative activity against human MGC-803 cells measured after 48 hrs by MTT assay; format: functional, cell-based; conditions: MGC-803, 48 h
Method in brief: (§1)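 Cells seeded 5 × 10^3 per well, grown overnight at 37 °C, then exposed to compound at final 1–40 μM (1, 2.5, 5, 7.5, 10, 12.5, 15, 20, 30, 40 μM) for the stated period. MTT added, 4 h at 37 °C, formazan dissolved in DMSO, absorbance read. IC50 = concentration killing 50% of cells relative to untreated control; mean ± S.D. of four independent experiments.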

T-24 [1] = test: Antiproliferative activity against human T24 cells measured after 24 hrs by MTT assay; format: functional, cell-based; conditions: T-24, 24 h; method in brief: as §1
T-24 [2] = test: Induction of apoptosis in human T24 cells assessed as decrease in Bcl-2 expression at 5 to 7.5 uM measured by Western blot analysis; format: functional, cell-based; conditions: dose 5-7.5 µM
Method in brief: (§2)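 Apoptosis-related proteins measured by Western blot in T24 lysates: 40 μg protein per lane by SDS-PAGE, PVDF transfer, primary and peroxidase-linked secondary antibodies, ECL detection, densitometry of gray values with β-actin as loading control.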

T-24 [3] = test: Induction of apoptosis in human T24 cells assessed as increase in caspase-3 expression at 0 to 5 uM measured by Western blot analysis; format: functional, cell-based; conditions: dose 0-5 µM; method in brief: as §2
T-24 [4] = test: Induction of apoptosis in human T24 cells assessed as increase in cleaved caspase-3 expression at 0 to 5 uM measured by Western blot analysis; format: functional, cell-based; conditions: dose 0-5 µM; method in brief: as §2
T-24 [5] = test: Induction of necroptosis in human T24 cells assessed as necrotic cells at 7.5 to 12.5 uM measured after 16 hrs by flow cytometry analysis; format: functional, cell-based; conditions: dose 7.5-12.5 µM
Method in brief: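 T24 cells in 60 mm dishes treated at 37 °C for 16 h with or without Nec-1 (60 μM). Washed thrice in PBS, then stained with Annexin V-FITC/PI for 15 min at room temperature in the dark. Flow cytometry, ≥1 × 10^4 events. Necrotic fraction taken as Annexin−/PI+. Done in triplicate.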

T-24 [6] = test: Up-regulation of MLKL expression in human T24 cells at 7.5 to 10 uM measured after 16 hrs by Western blot analysis; format: functional, cell-based; conditions: dose 7.5-10 µM
T-24 [7] = test: Up-regulation of p-RIPK3 expression in human T24 cells at 7.5 to 10 uM measured after 16 hrs by Western blot analysis; format: functional, cell-based; conditions: dose 7.5-10 µM
T-24 [8] = test: Up-regulation of p-MLKL expression in human T24 cells at 7.5 to 10 uM measured after 16 hrs by Western blot analysis; format: functional, cell-based; conditions: dose 7.5-10 µM
T-24 [9] = test: Down-regulation of RIPK3 expression in human T24 cells at 7.5 to 10 uM measured in presence of 60 uM Nec-1 after 16 hrs by Western blot analysis; format: functional, cell-based; conditions: dose 7.5-10 µM
Method in brief: (§3)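 T24 cells co-incubated 16 h with or without Nec-1 (60 μM). Lysates quantified by BCA, 40 μg protein resolved by SDS-PAGE, transferred to PVDF, probed with primary and peroxidase-conjugated secondary antibodies, detected by ECL. Band gray values normalized to β-actin loading control.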

T-24 [10] = test: Down-regulation of MLKL expression in human T24 cells at 7.5 to 10 uM measured in presence of 60 uM Nec-1 after 16 hrs by Western blot analysis; format: functional, cell-based; conditions: dose 7.5-10 µM; method in brief: as §3
T-24 [11] = test: Down-regulation of p-MLKL expression in human T24 cells at 7.5 to 10 uM measured in presence of 60 uM Nec-1 after 16 hrs by Western blot analysis; format: functional, cell-based; conditions: dose 7.5-10 µM; method in brief: as §3
T-24 [12] = test: Up-regulation of RIPK1 mRNA expression in human T24 cells at 7.5 to 12.5 uM measured by RT-PCR analysis; format: functional, cell-based; conditions: dose 7.5-12.5 µM
Method in brief: (§4)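 Total T24 RNA extracted with TRIzol. RT-PCR normalized to GAPDH, relative expression by 2−ΔΔCt versus control. Incubation 16 h for RIPK1/RIPK3/MLKL. At least three independent experiments, each in triplicate.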

T-24 [13] = test: Up-regulation of RIPK3 mRNA expression in human T24 cells at 7.5 to 12.5 uM measured by RT-PCR analysis; format: functional, cell-based; conditions: dose 7.5-12.5 µM; method in brief: as §4
T-24 [14] = test: Induction of intracellular reactive oxygen species production in human T24 cells assessed as ROS level at 5 uM measured after 16 hrs by flow cytometry analysis; format: functional, cell-based
Method in brief: (§5)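 After 16 h treatment, floating and adherent T24 cells pooled and loaded with DCFH-DA (final 10 μM) for 30 min at 37 °C in the dark, washed, resuspended in PBS and analyzed by flow cytometry; fluorescence also quantified by luminescence spectrometry. ROS expressed relative to control; mean ± S.D. of three independent experiments.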

T-24 [15] = test: Induction of intracellular reactive oxygen species production in human T24 cells assessed as ROS level at 7.5 uM measured after 16 hrs by flow cytometry analysis; format: functional, cell-based; method in brief: as §5
T-24 [16] = test: Induction of intracellular reactive oxygen species production in human T24 cells at 5 to 10 uM measured in presence of 60 uM Nec-1 after 16 hrs by flow cytometry analysis; format: functional, cell-based; conditions: dose 5-10 µM
Method in brief: (§6)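 After 5-23 treatment (16 h), floating and adherent T24 cells pooled and loaded with DCFH-DA (final 10 μM) for 30 min at 37 °C in the dark. Cells washed, resuspended in PBS and read by flow cytometry; quantified by luminescence spectrometry as % of control. Runs with zVAD (30 μM) or Nec-1 (60 μM). Three parallel samples.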

T-24 [17] = test: Induction of intracellular reactive oxygen species production in human T24 cells at 5 to 10 uM measured in presence of 30 uM z-VAD after 16 hrs by flow cytometry analysis; format: functional, cell-based; conditions: dose 5-10 µM; method in brief: as §6
T-24 [18] = test: Induction of mitochondrial dysfunction in human T24 cells assessed as decrease in mitochondrial membrane potential at 5 to 10 uM measured by JC-1 staining based assay; format: functional, cell-based; conditions: dose 5-10 µM
Method in brief: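 Floating and adherent T24 cells pooled after pretreatment. Washed in cold PBS and stained in the dark with JC-1 (10 μg mL−1). Red and green fluorescence imaged by laser scanning confocal microscopy, five random fields per sample.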

[19] = Cmax in Sprague-Dawley rat at 6 mg/kg, IG measured HPLC analysis; format: ADME, organism-based; set-up: dose 6 mg/kg, route ig; conditions: in vivo, po
[20] = Tmax in Sprague-Dawley rat at 12 mg/kg, IG measured HPLC analysis; format: ADME, organism-based; conditions: in vivo, po
Method in brief: (§7)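 Fasted (12 h) male-unspecified Sprague-Dawley rats (250 ± 20 g), n = 6 per group. Single intragastric dose of suspension (2 mg mL−1 in Tween 80/0.9% NaCl 1.5:5 v/v). Orbital blood drawn at 0.5–48 h and plasma assayed by reversed-phase C18 HPLC-UV. One-compartment fit, weight 1.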

[21] = AUC (0 to 48 hrs) in Sprague-Dawley rat at 12 mg/kg, IG measured HPLC analysis; format: ADME, organism-based; set-up: time < 48 hr, dose 12 mg/kg, route ig; conditions: in vivo, po
[22] = AUMC in Sprague-Dawley rat at 12 mg/kg, IG measured HPLC analysis; format: ADME, organism-based; conditions: in vivo, po
[23] = Absorption rate constant in Sprague-Dawley rat at 6 mg/kg, IG measured HPLC analysis; format: ADME, organism-based; conditions: in vivo, po
[24] = Clearance in Sprague-Dawley rat at 6 mg/kg, IG measured HPLC analysis; format: ADME, organism-based; conditions: in vivo, po
[25] = MRT (0 to 48 hrs) in Sprague-Dawley rat at 12 mg/kg, IG measured HPLC analysis; format: ADME, organism-based; conditions: in vivo, po; method in brief: as §7
[26] = MRT (0 to 48 hrs) in Sprague-Dawley rat at 6 mg/kg, IG measured HPLC analysis; format: ADME, organism-based; conditions: in vivo, po; method in brief: as §7

IC50 (MGC-803): 6.91 µM
Cmax [19]: 1190 ng/mL
Tmax [20]: 12.4 h
AUC(0-t) at 48 h [21]: 75800 ng·h/mL
AUMC [22]: 1494860 hr2.ng/ml
Ka [23]: 0.098 h⁻¹
CL/F [24]: 0.811 mL/min
MRT last [25]: 10.3 h
MRT last [26]: 9.17 h
SMILES: O=C(Nc1ccc(C(F)(F)F)cc1)Nc1cccc(CNc2nccnc2Cl)c1
IC50 (T-24 [1]): 9.18 µM
Activity (T-24 [2]): Active
Activity (T-24 [3]): Active
Activity (T-24 [4]): Active
Activity (T-24 [5]): Active
Activity (T-24 [6]): Active
Activity (T-24 [7]): Active
Activity (T-24 [8]): Active
Activity (T-24 [9]): Active
Activity (T-24 [10]): Active
Activity (T-24 [11]): Active
Activity (T-24 [12]): Active
Activity (T-24 [13]): Active
Activity (T-24 [14]): Active
Activity (T-24 [15]): Active
Activity (T-24 [16]): Active
Activity (T-24 [17]): Active
Activity (T-24 [18]): Active
